Test results from ChEMBL document CHEMBL1125672, “2-acetylpyridine thiosemicarbazones. 13. Derivatives with antifilarial activity” (1991).

Key:
Acanthocheilonema viteae = experiment: anti-filarial Activity was measured against Acanthocheilonema viteae in jirds at 25 mg/kg/day(5 days) dose; assay type: functional
Summary of the method: (§1)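 Jirds with established B. pahangi or A. viteae infections were given drug once daily for 5 days by subcutaneous injection, at the maximum tolerated dose and, where supply allowed, graded lower doses. Tolerance was first checked in noninfected jirds with a single 200 mg/kg oral or subcutaneous dose, watching 72 h for excessive weight loss or death. Macrofilarial suppression was the read-out.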

Onchocerca gutturosa [1] = experiment: (§2) Mean motility score for treated Onchocerca gutturosa involving LLCMK2 feeder cells at a concentration of 1.95*10e-8 M at 0.5 h; assay type: functional
Summary of the method: (§3)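 One male O. gutturosa per well over LLCMK2 feeder cells in MEM with 10% heat-inactivated FCS, antibiotics and bicarbonate, 5% CO2; compound introduced in DMSO (≤0.016%, equal DMSO in controls). Motility scored 0 (immotile) to 10 (maximal control activity) every 30 min to 4.5 h, then at 1, 2, 3, 4 and 7 days.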

Onchocerca gutturosa [2] = experiment: as §2; assay type: functional; summary of the method: as §3; remark: listed apart in the source
Onchocerca gutturosa [3] = experiment: Colorimetric quantification of male Onchocerca gutturosa viability, expressed as % inhibition of formazan formation at 5*10e-5 M conc. by using tetrazolium Dye MTT assay; assay type: functional
Summary of the method: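 Single intact male O. gutturosa, cultured with LLCMK2 feeder cells in MEM + 10% heat-inactivated FCS (5% CO2), drug added from DMSO (≤0.016% DMSO in controls). MTT read after 168 h: worm in 0.5 mg/mL MTT, 30 min at 36.5 °C, formazan solubilized in DMSO 1 h at room temperature, absorbance 490 nm vs DMSO blank.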

Onchocerca volvulus [4] = experiment: Mean motility score for treated Onchocerca volvulus excluding LLCMK2 feeder cells at a concentration of 3.1*10e-6 M at 1 h
Onchocerca gutturosa [5] = experiment: Mean motility score for treated Onchocerca gutturosa involving LLCMK2 feeder cells at a concentration of 4.88*10e-8M at 96 h; assay type: functional
Summary of the method: (§4)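 Single male O. gutturosa worms (obtained following abattoir slaughter) per well in Eagle's MEM with 10% heat-inactivated fetal calf serum, penicillin, streptomycin, amphotericin B and bicarbonate, over LLCMK2 feeder cells, 5% CO2 in air. Drug dissolved in DMSO; controls received matched DMSO ≤0.016%. Motility scored 0 (immotile) to 10 (maximum control activity) every 30 min to 4.5 h, then days 1, 2, 3, 4, 7.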

Onchocerca gutturosa [6] = experiment: Mean motility score for treated Onchocerca gutturosa involving LLCMK2 feeder cells at a concentration of 3.1*10e-6 M at 96 h; assay type: functional; summary of the method: as §4
Onchocerca gutturosa [7] = experiment: Mean motility score for treated Onchocerca gutturosa involving LLCMK2 feeder cells at a concentration of 3.1*10e-6 M at 1 h; assay type: functional; summary of the method: as §4
Onchocerca volvulus [8] = experiment: Mean motility score for treated Onchocerca volvulus excluding LLCMK2 feeder cells at a concentration of 5*10e-5 M at 0.5 h
Onchocerca volvulus [9] = experiment: Mean motility score for treated Onchocerca volvulus excluding LLCMK2 feeder cells at a concentration of 3.1*10e-6 M at 0.5 h
Onchocerca gutturosa [10] = experiment: Mean motility score for treated Onchocerca gutturosa involving LLCMK2 feeder cells at a concentration of 3.1*10e-6 M at 168 h; assay type: functional; summary of the method: as §4
Onchocerca gutturosa [11] = experiment: Mean motility score for treated Onchocerca gutturosa involving LLCMK2 feeder cells at a concentration of 1.95*10e-8 M at 96 h; assay type: functional; summary of the method: as §3
Onchocerca gutturosa [12] = experiment: Mean motility score for treated Onchocerca gutturosa involving LLCMK2 feeder cells at a concentration of 1.95*10e-8 M at 48 h; assay type: functional; summary of the method: as §3
Onchocerca gutturosa [13] = experiment: Mean motility score for treated Onchocerca gutturosa involving LLCMK2 feeder cells at a concentration of 4.88*10e-8M at 72 h; assay type: functional; summary of the method: as §4
Onchocerca gutturosa [14] = experiment: Mean motility score for treated Onchocerca gutturosa involving LLCMK2 feeder cells at a concentration of 1.95*10e-8 M at 2 h; assay type: functional; summary of the method: as §3
Onchocerca gutturosa [15] = experiment: Mean motility score for treated Onchocerca gutturosa involving LLCMK2 feeder cells at a concentration of 1.95*10e-8 M at 1.5 h; assay type: functional; summary of the method: as §3
Onchocerca gutturosa [16] = experiment: Mean motility score for treated Onchocerca gutturosa involving LLCMK2 feeder cells at a concentration of 1.95*10e-8 M at 1 h; assay type: functional; summary of the method: as §3
Onchocerca gutturosa [17] = experiment: Mean motility score for treated Onchocerca gutturosa involving LLCMK2 feeder cells at a concentration of 3.1*10e-6 M at 3.5 h; assay type: functional; summary of the method: as §4
Onchocerca volvulus [18] = experiment: Mean motility score for treated Onchocerca volvulus excluding LLCMK2 feeder cells at a concentration of 5*10e-5 M at 48 h
Onchocerca gutturosa [19] = experiment: Mean motility score for treated Onchocerca gutturosa involving LLCMK2 feeder cells at a concentration of 3.05*10e-9 M at 168 h; assay type: functional; summary of the method: as §4
Onchocerca gutturosa [20] = experiment: Mean motility score for treated Onchocerca gutturosa involving LLCMK2 feeder cells at a concentration of 5*10e-5 M at 3.5 h; assay type: functional; summary of the method: as §4
Onchocerca volvulus [21] = experiment: Mean motility score for treated Onchocerca volvulus excluding LLCMK2 feeder cells at a concentration of 5*10e-5 M at 1 h
Onchocerca gutturosa [22] = experiment: Mean motility score for treated Onchocerca gutturosa involving LLCMK2 feeder cells at a concentration of 4.88*10e-8M at 2.5 h; assay type: functional; summary of the method: as §4
Onchocerca gutturosa [23] = experiment: Mean motility score for treated Onchocerca gutturosa involving LLCMK2 feeder cells at a concentration of 5*10e-5 M at 2.5 h; assay type: functional; summary of the method: as §4
Onchocerca gutturosa [24] = experiment: Mean motility score for treated Onchocerca gutturosa involving LLCMK2 feeder cells at a concentration of 3.05*10e-8 M at […]; assay type: functional; summary of the method: as §3
Onchocerca volvulus [25] = experiment: Mean motility score for treated Onchocerca volvulus excluding LLCMK2 feeder cells at a concentration of 3.1*10e-6 M at 1.5 h
Onchocerca gutturosa [26] = experiment: Mean motility score for treated Onchocerca gutturosa involving LLCMK2 feeder cells at a concentration of 1.21*10e-8M at 1.5 h; assay type: functional; summary of the method: as §3
Brugia pahangi [27] = experiment: anti-filarial Activity was measured against Brugia pahangi in jirds at 100 mg/kg/day(5 days) dose; assay type: functional; summary of the method: as §1
Onchocerca gutturosa [28] = experiment: Mean motility score for treated Onchocerca gutturosa involving LLCMK2 feeder cells at a concentration of 1.94*10e-7M at 96 h; assay type: functional; summary of the method: as §3
Onchocerca gutturosa [29] = experiment: Mean motility score for treated Onchocerca gutturosa involving LLCMK2 feeder cells at a concentration of 1.21*10e-8M at 1 h; assay type: functional; summary of the method: as §3
Onchocerca gutturosa [30] = experiment: Mean motility score for treated Onchocerca gutturosa involving LLCMK2 feeder cells at a concentration of 3.05*10e-9 M at 1 h; assay type: functional; summary of the method: as §3
Brugia pahangi [31] = experiment: anti-filarial Activity was measured against Brugia pahangi in jirds at 50 mg/kg/day(5 days) dose; assay type: functional; summary of the method: as §1
Onchocerca gutturosa [32] = experiment: Mean motility score for treated Onchocerca gutturosa involving LLCMK2 feeder cells at a concentration of 1.21*10e-8M at 72 h; assay type: functional; summary of the method: as §3
Onchocerca gutturosa [33] = experiment: Mean motility score for treated Onchocerca gutturosa involving LLCMK2 feeder cells at a concentration of 1.94*10e-7M at 168 h(O = IMMOTILE); assay type: functional; summary of the method: as §3
Onchocerca gutturosa [34] = experiment: Mean motility score for treated Onchocerca gutturosa involving LLCMK2 feeder cells at a concentration of 1.94*10e-7M at 1.5 h; assay type: functional; summary of the method: as §3

`C/C(=N\NC(=S)N1CCCCCC1)c1ccccn1` gave a Suppression (Acanthocheilonema viteae) of 100%, a Motility (Onchocerca gutturosa [1]) of 8.8 and a Motility (Onchocerca gutturosa [2]) of 8.8. The Inhibition (Onchocerca gutturosa [3]) was 90.3%, the Motility (Onchocerca volvulus [4]) was 6.6 and the Motility (Onchocerca gutturosa [5]) was 1.5. For the same compound, the Motility (Onchocerca gutturosa [6]) was 0, the Motility (Onchocerca gutturosa [7]) was 9.8 and the Motility (Onchocerca volvulus [8]) was 8. For the same compound, the Motility (Onchocerca volvulus [9]) was 6.6, the Motility (Onchocerca gutturosa [10]) was 0 and the Motility (Onchocerca gutturosa [11]) was 0. The Motility (Onchocerca gutturosa [12]) was 2.5, the Motility (Onchocerca gutturosa [13]) was 3.5 and the Motility (Onchocerca gutturosa [14]) was 9.3. The Motility (Onchocerca gutturosa [15]) was 9.5, the Motility (Onchocerca gutturosa [16]) was 9.5 and the Motility (Onchocerca gutturosa [17]) was 9. The Motility (Onchocerca volvulus [18]) was 1, the Motility (Onchocerca gutturosa [19]) was 3.5 and the Motility (Onchocerca gutturosa [20]) was 2.3. The Motility (Onchocerca volvulus [21]) was 8.4, the Motility (Onchocerca gutturosa [22]) was 8.3 and the Motility (Onchocerca gutturosa [23]) was 3.8. The Motility (Onchocerca gutturosa [24]) was 8.5 and the Motility (Onchocerca volvulus [25]) was 6.4.
`C/C(=N\NC(S)=Nc1ccccc1N)c1ccccn1` showed a Suppression (Acanthocheilonema viteae) of 94%, an Inhibition (Onchocerca gutturosa [3]) of 72.9% and a Motility (Onchocerca volvulus [4]) of 5. The Motility (Onchocerca gutturosa [26]) was 4.3, the Suppression (Brugia pahangi [27]) was 100% and the Motility (Onchocerca volvulus [8]) was 5. The Motility (Onchocerca volvulus [9]) was 8, the Motility (Onchocerca gutturosa [28]) was 1.8 and the Motility (Onchocerca gutturosa [29]) was 8.5. The Motility (Onchocerca gutturosa [30]) was 8.8, the Suppression (Brugia pahangi [31]) was 100% and the Motility (Onchocerca volvulus [18]) was 3.6. It also gave a Motility (Onchocerca gutturosa [19]) of 4.5, a Motility (Onchocerca gutturosa [32]) of 6.8 and a Motility (Onchocerca gutturosa [20]) of 9.5. For the same compound, the Motility (Onchocerca volvulus [21]) was 5, the Motility (Onchocerca gutturosa [23]) was 9.5 and the Motility (Onchocerca volvulus [25]) was 4.4. The Motility (Onchocerca gutturosa [33]) was 0 and the Motility (Onchocerca gutturosa [34]) was 8.
